Test results reported in ChEMBL document CHEMBL1255470, “Effect of ceftaroline on normal human intestinal microflora” (Antimicrob Agents Chemother, 2010).
In brackets after ≈: the same amount, converted by molar mass. Activity calls are given as the source filed them. The rule behind the calls is not given here.

What was measured:
Clostridium septicum = assay: Antibacterial activity against Clostridium septicum by broth microdilution method; type: functional
Clostridioides difficile [1] = assay: Antibacterial activity against Clostridium difficile by broth microdilution method; type: functional
Prevotella = assay: Antibacterial activity against Prevotella by broth microdilution method; type: functional
Homo sapiens [2] = assay: Toxicity against healthy human assessed as occurrence of urinary infection at […], iv administered every 12 hrs for 7 days measured on day 9; type: organism-based, Urine; design: route intravenous; conditions: in vivo
Enterococcus = assay: Antibacterial activity against Enterococcus in healthy human intestine at […], iv administered every 12 hrs for 7 days measured on day 21; type: functional, organism-based
In short: (§1)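 Twelve healthy adults (6 male, 6 female, 20–41 y) received 600 mg by i.v. infusion over 60 min q12h, 13 doses over 7 days. Feces were collected on days −1, 2, 5, 7, 9, 14 and 21 (first specimen of the day) and frozen at −70°C. Samples were suspended in prereduced peptone yeast extract and 10-fold diluted onto nonselective and selective agars. Aerobic plates were incubated 24 h and anaerobic jars 48 h, both at 37°C. Counts were expressed as log CFU/g, with a detection limit of 10^2, and compared by Wilcoxon signed-rank test.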

Candida albicans = assay: Antifungal activity against Candida albicans in healthy human intestine at […], iv administered every 12 hrs for 7 days measured on day 21; type: functional, organism-based; in short: as §1
Escherichia coli [3] = assay: Antibacterial activity against Escherichia coli in healthy human intestine assessed as log reduction in bacterial count per gram of feces at […], iv administered every 12 hrs for 7 days measured on day 7; type: functional; in short: as §1
Escherichia coli [4] = assay: Antibacterial activity against Escherichia coli in healthy human intestine assessed as log reduction in bacterial count per gram of feces at […], iv administered every 12 hrs for 7 days measured on day 9; type: functional; in short: as §1
Escherichia coli [5] = assay: Antibacterial activity against Escherichia coli in healthy human intestine assessed as decrease in bacterial count at […], iv administered every 12 hrs for 7 days measured on day 14; type: functional, organism-based; in short: as §1
Enterobacteriaceae = assay: Antibacterial activity against Enterobacteriaceae in healthy human intestine assessed as decrease in bacterial count at […], iv administered every 12 hrs for 7 days measured on day 14; type: functional, organism-based; in short: as §1
Bifidobacterium = assay: Antibacterial activity against Bifidobacterium in healthy human intestine assessed as log reduction in bacterial count per gram of feces at […], iv administered every 12 hrs for 7 days measured on day 7; type: functional; in short: as §1
Lactobacillus = assay: Antibacterial activity against Lactobacillus in healthy human intestine assessed as log reduction in bacterial count per gram of feces at […], iv administered every 12 hrs for 7 days measured on day 7; type: functional; in short: as §1
Clostridium = assay: Antibacterial activity against Clostridium in healthy human intestine assessed as decrease in bacterial count at […], iv administered every 12 hrs for 7 days measured on day 7; type: functional, organism-based; in short: as §1
Bacteroides sp. = assay: Antibacterial activity against Bacteroides sp. in healthy human intestine assessed as decrease in bacterial count at […], iv administered every 12 hrs for 7 days measured on day 21; type: functional, organism-based; in short: as §1
Homo sapiens [6] = assay: Toxicity against healthy human assessed as effect on ECG parameters at […], iv administered every 12 hrs for 7 days measured on day 9; type: organism-based; design: route intravenous; conditions: in vivo
Bacteroides fragilis [7] = assay: Antibacterial activity against Bacteroides fragilis ATCC 25285 after 48 hrs by CLSI method; type: functional; conditions: NCTC 9343, 48 h
In short: (§2)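 Agar dilution MIC per CLSI anaerobe guidance, with 10^5 CFU per spot inoculum and 48 h incubation. The reference strain was run alongside new colonizing fecal isolates. MIC was taken as the lowest drug concentration giving complete growth inhibition. A provisional resistance breakpoint of 4 mg/liter was applied.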

Clostridioides difficile [8] = assay: Antibacterial activity against Clostridium difficile ATCC 700057 after 48 hrs by CLSI method; type: functional; conditions: ATCC 700057, 48 h; in short: as §2
Staphylococcus aureus = assay: Antibacterial activity against Staphylococcus aureus ATCC 29213 at =< 4 mg/L after 48 hrs by CLSI method; type: functional, organism-based
Enterococcus faecalis = assay: Antibacterial activity against Enterococcus faecalis ATCC 29212 at =< 4 mg/L after 48 hrs by CLSI method; type: functional, organism-based
Escherichia coli [9] = assay: Antibacterial activity against Escherichia coli ATCC 25922 at =< 4 mg/L after 48 hrs by CLSI method; type: functional, organism-based
Bacteroides fragilis [10] = assay: Antibacterial activity against Bacteroides fragilis by broth microdilution method; type: functional
Homo sapiens [11] = assay: Toxicity against healthy human assessed as effect on hematological parameters at […], iv administered every 12 hrs for 7 days measured on day 9; type: organism-based; design: route intravenous; conditions: in vivo
Propionibacterium = assay: Antibacterial activity against Propionibacterium by broth microdilution method; type: functional
Peptostreptococcus sp. = assay: Antibacterial activity against Peptostreptococcus sp. by broth microdilution method; type: functional
Clostridium perfringens = assay: Antibacterial activity against Clostridium perfringens by broth microdilution method; type: functional

CCO/N=C(\C(=O)N[C@@H]1C(=O)N2C(C(=O)[O-])=C(Sc3nc(-c4cc[n+](C)cc4)cs3)CS[C@H]12)c1nsc(NP(=O)(O)O)n1 [CEFTAROLINE FOSAMIL] was tested, and the MIC90 (Clostridium septicum) was 4 µg/mL (≈ 5.84 µM), the MIC90 (Clostridioides difficile [1]) was 4 µg/mL (≈ 5.84 µM) and the MIC90 (Prevotella) was > 32 µg/mL. The Activity (Homo sapiens [2]) was “Non-toxic”, the Activity (Enterococcus) was “inactive” and the Activity (Candida albicans) was “inactive”. For the same molecule, the log10cfu (Escherichia coli [3]) was 2, the log10cfu (Escherichia coli [4]) was 1.5 and the inhibition (Escherichia coli [5]) was “Active”. The inhibition (Enterobacteriaceae) was “inactive”, the log10cfu (Bifidobacterium) was 2.1 and the log10cfu (Lactobacillus) was 1.7. For the same molecule, the inhibition (Clostridium) was “inactive”, the inhibition (Bacteroides sp.) was “inactive” and the Activity (Homo sapiens [6]) was “Non-toxic”. The MIC (Bacteroides fragilis [7]) was ≥ 64 µg/mL, the MIC (Clostridioides difficile [8]) was 4 µg/mL (≈ 5.84 µM) and the Activity (Staphylococcus aureus) was “Active”. For the same molecule, the Activity (Enterococcus faecalis) was “Active”, the Activity (Escherichia coli [9]) was “Active” and the MIC90 (Bacteroides fragilis [10]) was > 32 µg/mL. The Activity (Homo sapiens [11]) was “Non-toxic”, the MIC90 (Propionibacterium) was 4 µg/mL (≈ 5.84 µM) and the MIC90 (Peptostreptococcus sp.) was 4 µg/mL (≈ 5.84 µM). For the same molecule, the MIC90 (Clostridium perfringens) was 4 µg/mL (≈ 5.84 µM).
